Experimental data as given in ChEMBL document CHEMBL1135821, “Unique overlap in the prerequisites for thrombin inhibition and oral bioavailability resulting in potent oral antithrombotics” (J Med Chem, 2002).

What was measured:
Prothrombin [1] = target: T1, Prothrombin (Homo sapiens, UniProt P00734); experiment: Inhibitory activity against thrombin.
[2] = Bioavailability in dog; format: ADME, organism-based, Canis lupus familiaris; details: in vivo
Outline: (§1)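 Rats (275-325 g) with jugular cannula placed under methohexital one day earlier; dogs dosed by both routes with at least 2 weeks wash-out. IV and oral gavage in separate rats. At least six blood samples in EDTA. Plasma anti-IIa activity measured with S-2238 against a compound-spiked plasma calibration. %F = PO AUC divided by dose-normalized mean IV AUC ×100, AUC by trapezium rule.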

[3] = Half life value in wistar rats; format: ADME, organism-based; details: rat, in vivo
Outline: (§2)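 Elimination half-life after IV dosing of cannulated rats (275-325 g) or dogs, at least six EDTA plasma samples. Plasma samples diluted in Tris-NaCl pH 7.4, incubated 2 min with 0.5 U/mL human thrombin, then S-2238 added. ΔOD405 taken between 2 and 22 min and read against a calibration of compound spiked in pooled plasma. Fitted by iterative Simplex procedure.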

[4] = Bioavailability in rat (Wistar); format: ADME, organism-based; details: in vivo; outline: as §1
[5] = Half life value in rat was determined; format: ADME, organism-based; details: in vivo; outline: as §2
[6] = Bioavailability in rat; format: ADME, organism-based; details: in vivo; outline: as §1
[7] = Oral bioavailability; format: ADME, organism-based; details: eutheria, in vivo; outline: as §1
[8] = Half life value determined in dog; format: ADME, Canis lupus familiaris; details: in vivo; outline: as §2
[9] = Half life was reported; format: ADME
[10] = Clearance was reported; format: ADME, organism-based; details: in vivo
Prothrombin [11] = target: T1, Prothrombin; experiment: Antithrombotic potency in the Aortic flow model in rats was reported; format: functional; details: Rattus norvegicus; target entry is the homologue from another species
Outline: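 Rats (350-500 g body wt) were weighed. A silk thread (size 4/0, uncoated), knotted twice and protruding 3 mm from a catheter, was introduced via the left common carotid artery and positioned in the aorta. The carotid was clamped and the iliac clamp released. After 10 min of blood circulation, the thread was removed and rinsed, and thrombus weight and length were measured.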

[12] = Bioavailability in dog determined; format: ADME, organism-based, Canis lupus familiaris; details: in vivo; outline: as §1
[13] = Half life value in dog was determined; format: ADME, organism-based, Canis lupus familiaris; details: in vivo; outline: as §2
[14] = Bioavailability determined in rat; format: ADME, organism-based; details: in vivo; outline: as §1

Q: Which Ki (Prothrombin [1]) does the source give for `NC(N)=NCCC[C@@H]1NC(=O)[C@@H]2CCCN2C(=O)[C@@H](NC=O)CNC(=O)/C=C/[C@H](Cc2ccc(O)cc2)NC(=O)[C@@H](Cc2ccccc2)NC(=O)C1=O` [CYCLOTHEONAMIDE A] here?
A: The Ki was 1 nM.

Q: Which bioavailability [2] does the source give for `NCCCC[C@H](NC(=O)[C@@H]1C=CCN1C(=O)[C@@H](CC1CCCCC1)NCC(=O)O)C(=O)C(=O)O` here?
A: Its bioavailability is 68%.

Q: And the half-life [3]?
A: Its half-life is 22 min.

Q: What about the bioavailability [4] of the same molecule?
A: The bioavailability was 37%.

Q: What about the half-life [4] of the same molecule?
A: Its half-life is 32 min.

Q: And the Ki (Prothrombin [1])?
A: Its Ki is 0.33 nM.

Q: For `NCCCC[C@H](NC(=O)[C@@H]1CCCN1C(=O)[C@H](N)Cc1ccccc1)C(=O)C(=O)O`, which Ki (Prothrombin [1]) is on record?
A: Its Ki is 1.4 nM.

Q: With `NCCCC[C@H](NC(=O)[C@@H]1CCCN1C(=O)CC(c1ccccc1)c1ccccc1)C(=O)c1nccs1` as the molecule, how does the Ki (Prothrombin [1]) read?
A: The Ki was 204 nM.

Q: Which half-life [5] does the source give for `NCCCC[C@H](NC(=O)[C@@H]1CC2CCCCC2N1C(=O)[C@@H](CC1CCCCC1)NCC(=O)O)C(=O)C(=O)O` (stereo partly drawn) here?
A: The half-life was 8 min.

Q: What about the Ki (Prothrombin [1]) of the same molecule?
A: Its Ki is 0.82 nM.

Q: And the bioavailability [6]?
A: Its bioavailability is 25%.

Q: For `CC1CNc2c(cccc2S(=O)(=O)N[C@@H](CCCNC(=N)N)C(=O)N2CC[C@@H](C)C[C@@H]2C(=O)O)C1` (stereo partly drawn) [ARGATROBAN], which bioavailability [7] is on record?
A: The bioavailability was 27%.

Q: Which Ki (Prothrombin [1]) does the source give for `CCS(=O)(=O)N[C@H](CC1CCCCC1)C(=O)N1CCC[C@H]1C(=O)N[C@@H](CCCCN)C(=O)c1nccs1` here?
A: The Ki was 2 nM.

Q: For `COc1ccc2ccc(S(=O)(=O)N[C@@H](CCCCN)C(=O)N3CCC(C)CC3)cc2c1`, which Ki (Prothrombin [1]) is on record?
A: The Ki was greater than 1000 nM.

Q: With `NCCCC[C@H](NC(=O)[C@@H]1CCCN1C(=O)[C@H](N)CC1CCCCC1)C(=O)c1nccs1` as the molecule, how does the half-life [3] read?
A: The half-life was 17 min.

Q: And the bioavailability [4]?
A: The bioavailability was less than 5%.

Q: What about the Ki (Prothrombin [1]) of the same molecule?
A: The Ki was 3.5 nM.

Q: With `NCCCC[C@H](NC(=O)[C@@H]1CCN1C(=O)[C@@H](CC1CCCCC1)NCC(=O)O)C(=O)C(=O)O` as the molecule, how does the half-life [8] read?
A: Its half-life is 42 min.

Q: What about the bioavailability [2] of the same molecule?
A: Its bioavailability is 1%.

Q: And the half-life [3]?
A: The half-life was 21 min.

Q: What about the bioavailability [4] of the same molecule?
A: Its bioavailability is 15%.

Q: And the Ki (Prothrombin [1])?
A: The Ki was 0.5 nM.

Q: With `NCCCC[C@H](NC(=O)[C@@H]1CCCN1C(=O)[C@H](CC(=O)O)NS(=O)(=O)Cc1ccccc1)C(=O)C(=O)O` as the molecule, how does the Ki (Prothrombin [1]) read?
A: The Ki was 15 nM.

Q: For `O=C(c1nccs1)[C@H](CCCCO)NC(=O)[C@@H]1CCCN1C(=O)CC(c1ccccc1)c1ccccc1`, which Ki (Prothrombin [1]) is on record?
A: Its Ki is greater than 1000 nM.

Q: Which Ki (Prothrombin [1]) does the source give for `NC(N)=NCCC[C@H](NC(=O)[C@@H]1CCCN1C(=O)[C@@H](N)Cc1ccccc1)C(=O)c1nccs1` here?
A: The Ki was 0.3 nM.

Q: And the bioavailability [7]?
A: The bioavailability was less than 5%.

Q: What about the half-life [9] of the same molecule?
A: Its half-life is 5 min.

Q: Which Ki (Prothrombin [1]) does the source give for `CC1(C)CCN(C(=O)[C@@H](CC2CCCCC2)NCC(=O)O)[C@@H]1C(=O)N[C@@H](CCCCN)C(=O)C(=O)O` here?
A: Its Ki is 376 nM.

Q: What does the source list for `NCCCC[C@H](NC(=O)[C@@H]1CCCN1C(=O)[C@@H](CC1CCCCC1)NCC(=O)O)C(=O)c1ncco1`?
A: Ki (Prothrombin [1]): 0.42 nM; bioavailability [7]: 28%; half-life [9]: < 5 min

Q: Which half-life [8] does the source give for `NCCCC[C@H](NC(=O)[C@@H]1CCCN1C(=O)[C@@H](CC1CCCCC1)NCC(=O)O)C(=O)C(=O)O` here?
A: Its half-life is 78 min.

Q: And the clearance [10]?
A: Its clearance is 0.417 mL/min.

Q: What about the half-life [3] of the same molecule?
A: Its half-life is 19 min.

Q: And the ED50 (nM min-1 kg-1) (Prothrombin [11])?
A: Its ED50 (nM min-1 kg-1) is 7.5.

Q: And the Ki (Prothrombin [1])?
A: Its Ki is 0.29 nM.

Q: And the bioavailability [12]?
A: Its bioavailability is 24%.

Q: What about the bioavailability [7] of the same molecule?
A: The bioavailability was 39%.

Q: Which half-life [5] does the source give for `NCCCC[C@H](NC(=O)[C@@H]1CCCN1C(=O)[C@@H](CC1CCCCC1)NCC(=O)O)C(=O)C(=O)NCCc1ccccc1` here?
A: The half-life was 17 min.

Q: And the Ki (Prothrombin [1])?
A: The Ki was 0.84 nM.

Q: What about the bioavailability [6] of the same molecule?
A: The bioavailability was 23%.

Q: Which results are given for `NCCCC[C@H](NC(=O)[C@@H]1CCCN1C(=O)[C@H](N)CC1CCCCC1)C(=O)C(=O)O`?
A: Ki (Prothrombin [1]): 0.14 nM; bioavailability [7]: 9%; half-life [9]: 9 min

Q: For `NCCCC[C@H](NC(=O)[C@@H]1CCCN1C(=O)[C@H](N)Cc1ccccc1)C(=O)c1nccs1`, which Ki (Prothrombin [1]) is on record?
A: Its Ki is 146 nM.

Q: With `NCCCC[C@H](NC(=O)CN(C(=O)[C@H](N)CC1CCCCC1)C1CC1)C(=O)c1nccs1` as the molecule, how does the Ki (Prothrombin [1]) read?
A: The Ki was 13 nM.

Q: Which results are given for `CC(C)OC(=O)C(=O)[C@H](CCCCN)NC(=O)[C@@H]1CCCN1C(=O)[C@@H](CC1CCCCC1)NCC(=O)O`?
A: bioavailability [2]: 71%; half-life [5]: 58 min; Ki (Prothrombin [1]): 1.1 nM; bioavailability [6]: 32%; half-life [13]: 108 min

Q: For `COc1ccc2ccc(S(=O)(=O)N[C@@H](CCCCN)C(=O)c3nccs3)cc2c1`, which Ki (Prothrombin [1]) is on record?
A: Its Ki is greater than 1000 nM.

Q: For `NCCCC[C@H](NC(=O)CN(C(=O)[C@@H](CC1CCCCC1)NCC(=O)O)C1CCCC1)C(=O)C(=O)O`, which half-life [5] is on record?
A: Its half-life is 18 min.

Q: What about the Ki (Prothrombin [1]) of the same molecule?
A: The Ki was 0.21 nM.

Q: What about the bioavailability [6] of the same molecule?
A: The bioavailability was 2%.

Q: What does the source list for `NCCCC[C@H](NC(=O)[C@@H]1CCCN1C(=O)[C@@H](CC1CCCCC1)NCC(=O)O)C(=O)c1nccs1`?
A: ED50 (nM min-1 kg-1) (Prothrombin [11]): 19; Ki (Prothrombin [1]): 2.6 nM; bioavailability [7]: 23%; half-life [9]: 23 min

Q: Which Ki (Prothrombin [1]) does the source give for `NCCCC[C@H](NC(=O)CN(C1CC1)C1Cc2ccccc2C1)C(=O)c1nccs1` here?
A: Its Ki is greater than 1000 nM.

Q: For `NCCCC[C@H](NC(=O)[C@@H]1CCCCN1C(=O)[C@@H](CC1CCCCC1)NCC(=O)O)C(=O)C(=O)O`, which bioavailability [14] is on record?
A: Its bioavailability is 6%.

Q: And the half-life [3]?
A: The half-life was 5 min.

Q: And the Ki (Prothrombin [1])?
A: Its Ki is 0.29 nM.
